High-throughput results: PubChem BioAssay, PCMD
Yeast growth tox = Inhibits yeast growth, turbidity readout. S. cerevisiae wild-type growth, A595 turbidity, 16 h. growth inhibition, % at 25 µM (by protocol). actives 0.3% (n = 30,000). AID 685;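 active = mutant and wild-type yeast strains alike exhibit over 30% growth inhibition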;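 also: 0% = untreated cell controls and 100% = YPD media blanks without cells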
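Schedule: 16 h growth with compound, 30 °C. System: yeast, wild-type or eIF2Bepsilon-R284H mutant. Doses: one dose, 25 µM compound[…]. Buffer or medium: YPD. Signal: turbidity measured as absorbance at 595 nm. Read-out basis: growth inhibition (%) versus cell controls and blanks.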
eIF2B yeast act = eIF2B (yeast) activity modulation; S. cerevisiae eIF2B-epsilon R284H, GCN4-lacZ luminescence; actives 0.91% (n = 27,000); inhibition, % at 25 µM (by protocol);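 active = mutant luminescence inhibited past about 50% while wild type luminescence and mutant growth stay under set limits, limit read from the data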
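Assay system: yeast eIF2B-epsilon R284H mutant carrying GCN4–beta-galactosidase fusion / Buffer or medium: YPD / Incubation: 16 h growth with compound at 30 °C, 90 min Beta-Glo step / Detection: Beta-Glo luminescence after Z-buffer lysis, growth by 595 nm absorbance / Read-out: % inhibition of reporter signal and growth versus controls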
* marks the source's active call; other numbers are inactive results; · = no result given; ! = not active in a repeat. Rows were chosen to be rich in hits. Some 1% of all compounds tested hit in one or more screens of this group.

SMILES	Yeast growth tox	eIF2B yeast act
O=C(c1ccc2c(c1)OCO2)N1CCN(c2ccc(F)cc2)CC1	4	5
CCOC(=O)C1=C(N)N2C(=O)C(C)SC2=C(C(=O)OC)C1c1ccccc1OC (centres undefined)	69*	·
O=C(CCS(=O)CCC(=O)NCc1ccccc1)NCc1ccccc1	-11	55*
COc1ccc(CCNC2CCN(C)CC2)cc1OC	18	-12
CC(=O)Nc1ccc(-c2nnc(SCC(=O)NCc3ccco3)n2C)cc1	6	·
COc1ccc(C(=O)Nn2c(C)nnc2-n2nc(C)cc2C)cc1OC	0	56*
CC(Sc1ccc2ccccc2n1)C(=O)O (centres undefined)	9	·
Cc1nn(-c2ccccc2)c2c1C(c1c(C)[nH]c(C#N)c1C)C(C#N)=C(N)O2 (centres undefined)	-7	53*
CC1=CC(=O)C=C(C)C1=NOC(=O)c1cccc([N+](=O)[O-])c1	2	18
O=C1OC(C(=O)O)Cc2ccccc21 (centres undefined)	-13	3
CCOC(=O)C(C)CC(C)C(=O)N1CCOCCOCCN(C(=O)C(C)CC(C)C(=O)OCC)CCOCC1 (centres undefined)	21	9
Cc1ccc2c(CN3CCN(Cc4ccc5c(c4)OCO5)CC3)cc(=O)oc2c1C	4	15
CCCc1ccc(Oc2c(-c3ccc(O)c(C)c3O)n[nH]c2C)cc1	81*	-32
O=C(CCCCn1c(=O)[nH]c2ccccc2c1=O)NCCC1=CCCCC1	6	21
Cc1cc(-c2nn3c(-c4ccccc4)nnc3s2)c2ccccc2n1	-5	13
O=C(OCn1ncc(Br)c(Br)c1=O)c1c(F)cccc1F	82*	·
Cc1ccc(NC2=NC(=S)N(CC#N)C23CCCCC3)cc1	-5	31
Oc1cc(Cc2ccccc2)cnc1CN1CCCCC1	-15	56*
Cc1ccc(-n2nc(C)c3c2OC(N)=C(C#N)C3c2ccccc2F)cc1 (centres undefined)	-2	24
COc1ccccc1Nc1nc(C)cc(C)c1C(N)=O	-12	52*
COC(=O)C(NC(C)=O)(Nc1nc(C)cs1)C(F)(F)F (centres undefined)	16	·
N#C/C(C(=O)Oc1ccccc1)=C1/Nc2ccccc2-c2ccccc21	-10	32
O=C1CC(O)(C(F)F)Oc2ccc3ccccc3c21 (centres undefined)	16	53*
CCOC(=O)C1=C(N)N2C(=O)C(C)SC2=C(C(=O)OCC)C1c1ccccc1 (centres undefined)	-21	50
Nc1nc2ccc(-c3nc4ccccc4o3)cc2s1	21	24
SMILES	Yeast growth tox	eIF2B yeast act
Nc1nnc(SC2CC(=O)N(c3ccccc3)C2=O)s1 (centres undefined)	62*	4
CCOc1ccc(-c2[nH]ncc2Oc2cccc(OC)c2)c(O)c1	6	-1
CCc1nc(N2CCOCC2)c(C#N)c2c1CCCC2	10	-3
Cc1ccc(NS(=O)(=O)N(C)C)cc1	-5	-12
COc1ccccc1NC(=O)CN(c1ccc(C)cc1)S(=O)(=O)c1c(C)n[nH]c1C	21	19
CCOC(=O)C(C)c1nc2ccccc2[nH]c1=O (centres undefined)	8	33
O=C1OCCC1N1C(=O)c2ccccc2S1(=O)=O (centres undefined)	-7	2
Cc1c(CNC(=O)c2cnn3c2NC(c2ccc(Br)cc2)CC3C(F)(F)F)cnn1C (centres undefined)	18	4
CS(=O)(=O)N(Cc1ccccc1)c1ccc(C(=O)NCc2ccccc2)cc1	15	5
CC1CN(c2ccccc2)C(=O)CS1 (centres undefined)	3	18
COc1ccc(OC)c(N/C(C)=C/C(=O)c2ccc(C)o2)c1	-2	56*
Clc1ccc2nc(N3CCCCC3)[nH]c2c1	14	37
O=c1c(C(c2ccccc2)c2c(O)sc3ccccc3c2=O)c(O)sc2ccccc12	-13	8
CCOc1cc(-c2nc(-c3cc(OC)c(OC)c(OC)c3)no2)cc(OCC)c1OCC	-16	4
COc1ccc(N(CC(=O)NC2CCCCCC2)S(=O)(=O)c2c(C)nn(C)c2C)cc1	-30	14
Cc1ccccc1N1C(=O)c2ccccc2NC1c1ccncc1 (centres undefined)	0	·
CCCCC(=O)Nc1ccc(N2CCN(S(C)(=O)=O)CC2)cc1	3	62*
CC(=O)Nc1ccc(C(=O)NC2CCCC2)cc1	-23	51*
CCCCNS(=O)(=O)c1cccc(S(=O)(=O)N2CCCC2)c1	-9	53*
CN1CCN(c2nc(N3CCN(CCO)CC3)nc3ccccc23)CC1	-5	55*
CCCCN1C(=O)C2NN=C(C(=O)OC)C2C1=O (centres undefined)	14	·
COC(=O)CNC(=O)CN1C(=O)N(c2ccc(Cl)cc2)C(N(O)C(=O)Nc2ccc(Cl)cc2)C1(C)C (centres undefined)	5	·
CCOC(=O)c1cc(S(=O)(=O)N2CCN(C(=O)OCC)CC2)cn1C	-1	67*
C=CCOc1ccc(C2NC(=O)NC(C)=C2C(=O)OC)cc1 (centres undefined)	9	11
Cc1cc(C)n(C(=O)c2ccc(NC(=O)CC(C)C)cc2)n1	0	50*
